697 NFkB inh: inhibitors of the PMA/ionomycin-induced NF-kB reporter in 697 B cells; 697 B-cell NF-kB luciferase reporter, 16 h; actives 0.33% (n = 330,000); AID 435022; inhibition, % at 4 µM; in the data active = inhibition above about 35%
HSF1 inhib: HSF1 inhibition. NIH3T3-HGL HSE-luciferase, MG132-induced, luminescence 8 h; stronger effect = lower value. activity change, negative = inhibition, % at 7.5 µM (by protocol). actives 0.77% (n = 300,000). AID 2098;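 active = more than half of replicate wells show activity change below -50%, luminescence cut by over half; inconclusive = some wells, but at most half, below -50%; inactive = no replicate well below -50%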;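 also: luciferase reports HSF-1 transcriptional activity via heat shock element; 0% = median of DMSO wells and -100% = zero luminescence signal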
GPR7 antagonist: blocks human GPR7 receptor signaling; inhibition, % at 4.4 µM; AID 1861; actives 1.1% (n = 290,000); P48145; GPR7-expressing cells, fluorescence antagonist assay; in the data active = inhibition above about 16%, passing the limit was not always enough;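 also: cells stimulated with the agonist NPW; 0% = agonist with vehicle and 100% = vehicle without agonist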
Target sequence (P48145 whole entry, looked up): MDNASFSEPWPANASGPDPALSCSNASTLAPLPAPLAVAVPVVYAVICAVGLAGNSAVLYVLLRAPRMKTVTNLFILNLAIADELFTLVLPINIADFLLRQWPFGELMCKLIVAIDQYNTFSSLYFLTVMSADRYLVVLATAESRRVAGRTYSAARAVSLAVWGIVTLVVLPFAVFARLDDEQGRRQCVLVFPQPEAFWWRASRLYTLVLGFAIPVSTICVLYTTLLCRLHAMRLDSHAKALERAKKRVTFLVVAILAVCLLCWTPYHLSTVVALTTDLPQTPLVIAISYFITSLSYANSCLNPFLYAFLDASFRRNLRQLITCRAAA
HSF1 activator: increases HSF-1 driven luciferase reporter signal; NIH3T3-HGL HSF-1 luciferase reporter, MG132, 8 h; 100% = twice DMSO control signal; activation, % at 9 µM; actives 1.7% (n = 300,000); AID 504408;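 active = mean replicate activation of at least 50% with a set share of replicates each reaching 50%; inconclusive = only one of those two conditions met; inactive = mean below 50% and too few replicates reaching it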;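 also: 0% = median of the neutral control wells and 100% = twice that signal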
Jurkat NFkB inh: lowers PMA/ionomycin-induced NF-kB signal in Jurkat cells; PMA/ionomycin-induced NF-kB luciferase reporter, luminescence; inhibition, % at 4 µM; actives 0.53% (n = 330,000); AID 435003; in the data active = inhibition above about 50%
T cruzi repl: blocks replication of Trypanosoma cruzi; T. cruzi beta-gal in NIH3T3, luminescence, 90 h; inhibition, % (test concentration not listed); actives 1.4% (n = 300,000); AID 1885;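 active = mean inhibition across valid replicates above about 55%, limit read from the data; inconclusive = mean below that limit but half or more replicates reach it; inactive = mean below it, under half of replicates reach it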;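 also: signal also drops with host cell toxicity which is not excluded here; 0% = plate median of DMSO wells and 100% = zero luminescence signal; higher percent means less beta-gal luminescence so fewer parasites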
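Assay system: NIH/3T3 host cells with β-galactosidase reporter T. cruzi; input: 5,000 host fibroblasts per well; compound: single 50 nL compound addition per well in DMSO; timing: ≥90 h infection period, 3 h prior cell attachment; measured by: GalScreen β-gal luminescence, detergent lysis, 60 min; evaluation: percent inhibition of parasite-derived β-gal signal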
697 NFkB conf: lowers PMA/ionomycin-induced NF-kB signal in 697 B cells; AID 449746; 697 B-cell NF-kB luciferase, 16 h; shares compounds with 697 NFkB inh; actives 35% (n = 2,000); inhibition, % at 4 µM; in the data active = inhibition mostly above about 28%, no sharp cut-off; inactive = mostly below about 22%
An asterisk follows results filed as active. Rows were chosen to be rich in hits. Some 4.8% of all compounds tested hit in one or more screens of this group.

How did O=C(COC(=O)c1cccs1)Nc1cccc(S(=O)(=O)N2CCCCC2)c1 do in these assays?
697 NFkB inh: 5; Jurkat NFkB inh: -5

What do the screens show for `Cc1cccc(CCNC(=O)Cc2ccc(NC3=NC4CS(=O)(=O)CC4S3)cc2)c1` (stereo not given)?
697 NFkB inh: 6; HSF1 inhib: -1; GPR7 antagonist: -9; HSF1 activator: 1; Jurkat NFkB inh: 1; T cruzi repl: -11

Results for Cc1cc(C(=O)Cn2nnc3ccccc3c2=O)c(C)n1Cc1cccs1 ?
697 NFkB inh: -341; HSF1 inhib: -2; GPR7 antagonist: 5; HSF1 activator: -4; Jurkat NFkB inh: -104; T cruzi repl: 21; 697 NFkB conf: -234

How did O=C(Nc1cccc(Cl)c1)c1ccc(OC(=S)N2CCOCC2)cc1 do in these assays?
697 NFkB inh: -84; HSF1 inhib: 36; GPR7 antagonist: -3; HSF1 activator: 43; Jurkat NFkB inh: -82; T cruzi repl: -12

How did CCc1ccccc1Nc1nc(N)nc(COC(=O)c2cccn2C)n1 do in these assays?
697 NFkB inh: -324; HSF1 inhib: 6; GPR7 antagonist: -12; HSF1 activator: 14; Jurkat NFkB inh: -93; T cruzi repl: 4; 697 NFkB conf: -118

How did COc1ccc(OCc2cc(C(=O)NCC(C)(C)N3CCOCC3)no2)c(Cl)c1 do in these assays?
697 NFkB inh: -62; HSF1 inhib: 6; GPR7 antagonist: 2; HSF1 activator: -1; Jurkat NFkB inh: -8; T cruzi repl: 3

How did Cc1ccc(C(=O)CSc2nnc(COc3ccccc3)o2)cc1 do in these assays?
697 NFkB inh: 54*; HSF1 inhib: 2; GPR7 antagonist: -7; HSF1 activator: -7; Jurkat NFkB inh: 6; T cruzi repl: -9; 697 NFkB conf: 40*

How did CCOc1ccc(-c2nnc(SCC(=O)NC(C)(C)C)nc2-c2ccc(OCC)c(OC)c2)cc1OC do in these assays?
697 NFkB inh: 14; HSF1 inhib: -5; GPR7 antagonist: -10; HSF1 activator: -7; Jurkat NFkB inh: -30; T cruzi repl: 17

Results for C=Cn1cc[n+](CC(=O)c2ccc(OC)cc2)c1 ?
697 NFkB inh: -7; HSF1 inhib: 1; GPR7 antagonist: -9; HSF1 activator: 4; Jurkat NFkB inh: 13; T cruzi repl: 3

Results for COc1ccccc1C(=O)OCCCN=C1NS(=O)(=O)c2ccccc21 ?
697 NFkB inh: 11; HSF1 inhib: 1; GPR7 antagonist: 9; HSF1 activator: 24; Jurkat NFkB inh: -4; T cruzi repl: -9

How did COc1cc(/C=C2\CC/C(=C\c3cc(OC)c(O)c(OC)c3)C2=O)cc(OC)c1O do in these assays?
697 NFkB inh: 9; GPR7 antagonist: -11; Jurkat NFkB inh: -1

Results for CCOc1cc(NC(=S)NCC2CCCO2)c(OCC)cc1NC(=O)c1cccc(C)c1 (stereo not given) ?
697 NFkB inh: -25; HSF1 inhib: 6; GPR7 antagonist: -9; HSF1 activator: 21; Jurkat NFkB inh: -9; T cruzi repl: 21

What do the screens show for `Cc1cc2ncc(-c3cccs3)nc2cc1C`?
697 NFkB inh: -279; HSF1 inhib: 2; GPR7 antagonist: -12; HSF1 activator: 11; Jurkat NFkB inh: -122; T cruzi repl: -3; 697 NFkB conf: -325

What do the screens show for `COc1ccc(-n2c(-c3ccc(Br)cc3)c[n+]3c2CCc2ccccc2-3)cc1`?
697 NFkB inh: 101*; HSF1 inhib: 19; GPR7 antagonist: 19; HSF1 activator: 48; Jurkat NFkB inh: 25; T cruzi repl: 60*; 697 NFkB conf: 47*

How did CCOC(=O)c1c(C)[nH]c(C(=O)OCC(=O)NC(C)(C)C)c1C do in these assays?
697 NFkB inh: -4; HSF1 inhib: 9; GPR7 antagonist: -2; HSF1 activator: -2; Jurkat NFkB inh: 10; T cruzi repl: 1

Results for COc1ccc(-c2cccc(-c3cc(=O)oc4cc(OC)cc(OC)c34)c2)cc1 ?
697 NFkB inh: -337; 697 NFkB conf: -112

How did Cc1ccc(Nc2nc(NCc3ccco3)c3ccccc3n2)cc1 do in these assays?
697 NFkB inh: -283; HSF1 inhib: 11; GPR7 antagonist: 34*; HSF1 activator: 2; Jurkat NFkB inh: -51; T cruzi repl: 66*; 697 NFkB conf: -253

How did CN(Cc1ccccc1)C(=O)CCC1CCN(C(=O)CCC(F)(F)F)CC1 do in these assays?
697 NFkB inh: -41; HSF1 inhib: 12; GPR7 antagonist: 11; HSF1 activator: 38; Jurkat NFkB inh: -32; T cruzi repl: 8

Results for O=C(Cc1cccc(F)c1)Nc1ccc2c(c1)CCC2 ?
697 NFkB inh: -8; HSF1 inhib: 0; GPR7 antagonist: 2; HSF1 activator: 9; Jurkat NFkB inh: -14; T cruzi repl: -19

What do the screens show for `Fc1ccc(OCCCn2ccnc2)cc1`?
697 NFkB inh: -7; HSF1 inhib: -3; GPR7 antagonist: -16; HSF1 activator: -13; Jurkat NFkB inh: -18; T cruzi repl: -19

How did COc1ccc(NC(=O)c2cc3c(Cl)nc4ccccc4c3s2)cc1OC do in these assays?
697 NFkB inh: 44*; HSF1 inhib: 8; GPR7 antagonist: -14; HSF1 activator: 10; Jurkat NFkB inh: 11; T cruzi repl: 20; 697 NFkB conf: 39*

What do the screens show for `COc1cc(/C=C/C(C)=O)cc(OC)c1OC`?
697 NFkB inh: -9; HSF1 inhib: 1; GPR7 antagonist: -6; HSF1 activator: 11; Jurkat NFkB inh: -13; T cruzi repl: -8

How did Fc1ccccc1N1CCN(Cc2nc(-c3ccccc3)no2)CC1 do in these assays?
697 NFkB inh: 4; HSF1 inhib: -3; GPR7 antagonist: 2; HSF1 activator: -13; Jurkat NFkB inh: -4; T cruzi repl: -22

Results for COc1ccc(-c2csc(C)n2)cc1Br ?
697 NFkB inh: -19; HSF1 inhib: 19; GPR7 antagonist: -13; HSF1 activator: 29; Jurkat NFkB inh: -35; T cruzi repl: -7

Results for COc1ccc(CN2CCNC(=O)C2CC(=O)O)cc1OC (stereo not given) ?
697 NFkB inh: 18; HSF1 inhib: -3; GPR7 antagonist: 1; HSF1 activator: 5; Jurkat NFkB inh: 1; T cruzi repl: -1

What do the screens show for `Cc1noc(NS(=O)(=O)c2ccc(NC(=O)c3ccc(Cl)c(S(=O)(=O)N(C)c4ccccc4)c3)cc2)c1C`?
697 NFkB inh: -34; Jurkat NFkB inh: 2

Compound activity: PubChem BioAssay, several laboratories
